According to ChEMBL document CHEMBL4811218, “Discovery and optimization of withangulatin A derivatives as novel glutaminase 1 inhibitors for the treatment of triple-negative breast cancer” (Eur J Med Chem, 2021):
Calls of active or inactive are those of the source. No cut-off for these calls is given here.

Assays:
[1] = system: MDA-MB-231; test: Antiproliferative activity against human MDA-MB-231 cells after 24 hrs by MTT assay; assay type: functional, cell-based
[2] = system: MDA-MB-231; test: Induction of apoptosis in human MDA-MB-231 cells assessed as necrotic cells at 640 nM incubated for 12 hrs by annexin V-FITC/PI based flow cytometric analysis (reference value: 0.1%); assay type: functional
In short: (§1)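 Cells exposed to compound or 0.1% DMSO for 12 h at 37°C, then resuspended in PBS at 1×10^5 cells/mL. Stained with annexin V-FITC and PI for 20 min at room temperature in the dark, then analysed by flow cytometry. Quadrant percentages reported: lower right early apoptotic, upper right late apoptotic. n = 4, mean ± SD.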

[3] = system: MDA-MB-231; test: Induction of apoptosis in human MDA-MB-231 cells assessed as late apoptotic cells at 320 nM incubated for 12 hrs by annexin V-FITC/PI based flow cytometric analysis (reference value: 0.7%); assay type: functional; in short: as §1
[4] = system: MDA-MB-231; test: Induction of apoptosis in human MDA-MB-231 cells assessed as necrotic cells at 160 nM incubated for 12 hrs by annexin V-FITC/PI based flow cytometric analysis (reference value: 0.1%); assay type: functional; in short: as §1
[5] = system: MDA-MB-231; test: Inhibition of colony formation in human MDA-MB-231 cells at 160 to 640 nM treated for 24 hrs and incubated for 2 weeks by crystal violet staining based assay; assay type: functional, cell-based; conditions: dose 160-640 nM
In short: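 MDA-MB-231 cells seeded at 1000 per well and left 24 h. Treated with DMSO vehicle or compound for 24 h, then grown two weeks with medium changed twice weekly. Colonies fixed in 4% paraformaldehyde and stained with 0.05% crystal violet. Result expressed as % of vehicle. n = 4.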

[6] = biological target: T1, Glutaminase kidney isoform, mitochondrial (Homo sapiens) (UniProt O94925); test: Inhibition of human GLS1 at 10 uM relative to control
T1 sequence (whole entry): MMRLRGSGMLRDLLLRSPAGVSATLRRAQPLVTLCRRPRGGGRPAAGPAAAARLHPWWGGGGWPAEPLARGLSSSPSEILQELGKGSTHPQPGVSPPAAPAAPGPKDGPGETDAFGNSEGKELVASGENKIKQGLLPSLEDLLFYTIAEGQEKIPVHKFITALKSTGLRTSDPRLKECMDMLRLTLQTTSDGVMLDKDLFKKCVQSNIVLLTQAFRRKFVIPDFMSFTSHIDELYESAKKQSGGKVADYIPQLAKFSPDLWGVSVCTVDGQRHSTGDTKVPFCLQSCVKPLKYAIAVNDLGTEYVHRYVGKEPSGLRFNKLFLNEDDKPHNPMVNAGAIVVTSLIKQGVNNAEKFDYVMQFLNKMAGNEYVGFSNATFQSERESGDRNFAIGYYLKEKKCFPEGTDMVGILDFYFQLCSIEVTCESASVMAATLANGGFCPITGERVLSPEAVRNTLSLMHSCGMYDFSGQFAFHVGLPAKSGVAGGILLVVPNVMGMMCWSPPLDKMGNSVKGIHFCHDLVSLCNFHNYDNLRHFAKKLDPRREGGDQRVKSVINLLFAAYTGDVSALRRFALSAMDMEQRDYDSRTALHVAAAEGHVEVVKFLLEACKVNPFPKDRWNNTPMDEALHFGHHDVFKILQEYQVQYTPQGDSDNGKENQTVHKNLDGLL
In short: (§2)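 Human GLS1 hydrolase activity measured with a commercial GLS1 inhibitor screening kit, following the manufacturer's protocol. Single-point screening was run at 10 μM.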

[7] = system: MDA-MB-231; test: Induction of apoptosis in human MDA-MB-231 cells assessed as viable cells at 160 nM incubated for 12 hrs by annexin V-FITC/PI based flow cytometric analysis (reference value: 98.1%); assay type: functional; conditions: read-out: Activity; in short: as §1
[8] = system: MDA-MB-231; test: Induction of apoptosis in human MDA-MB-231 cells assessed as increase in cleaved caspase-3 expression after 12 hrs by Western blotting analysis; assay type: functional, cell-based; conditions: dose 160-640 nM
In short: (§3)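 MDA-MB-231 cells exposed to graded concentrations or 0.1% DMSO; the methods state 24 h, the legend 12 h. Lysed in RIPA, 80 µg protein per lane on SDS-PAGE and transferred to PVDF. Probed overnight at 4°C for caspase-3, cleaved caspase-3, caspase-9 and cleaved caspase-9, with GAPDH as loading control. HRP secondaries, ECL detection, densitometry. n = 4.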

[9] = Toxicity in BALB/c nude mouse xenografted with human MDA-MB-231 cells assessed as kidney tissue damage at 25 to 50 mg/kg, ip administered every 3 days for 4 weeks; assay type: organism-based; conditions: in vivo, 672 h, dose 25-50 mg/kg
In short: (§4)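 Xenograft-bearing nude mice (MDA-MB-231, s.c. right flank, treated from about 100 mm³) received 25 or 50 mg/kg i.p. every three days for four weeks. At the end mice were euthanized, and visceral organs were fixed in 4% paraformaldehyde for histopathology.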

[10] = system: MDA-MB-231; test: Antiproliferative activity against human MDA-MB-231 cells after 24 hrs by MTT assay relative to control; assay type: functional
In short: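 MDA-MB-231 cells kept in DMEM with 10% FBS at 37°C, 5% CO2. Seeded at 5×10^3 cells/well and left 24 h, then exposed to compounds at 0.078-10 µM for 24 h. 0.1% DMSO served as the vehicle control. MTT added for 4 h, formazan dissolved in DMSO, absorbance read at 570 nm. IC50 derived. Each run in triplicate, repeated at least three times.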

[11] = system: MDA-MB-231; test: Induction of apoptosis in human MDA-MB-231 cells assessed as early apoptotic cells at 640 nM incubated for 12 hrs by annexin V-FITC/PI based flow cytometric analysis (reference value: 1.2%); assay type: functional; in short: as §1
[12] = Toxicity in BALB/c nude mouse xenografted with human MDA-MB-231 cells assessed as liver tissue damage at 25 to 50 mg/kg, ip administered every 3 days for 4 weeks; assay type: organism-based; conditions: in vivo, 672 h, dose 25-50 mg/kg; in short: as §4
[13] = biological target: T2, Glutaminase kidney isoform, mitochondrial (Homo sapiens, UniProt O94925); test: Inhibition of human GLS1; in short: as §2
T2 sequence (O94925 whole entry): T1 sequence (whole entry)

[14] = Toxicity in BALB/c nude mouse xenografted with human MDA-MB-231 cells assessed as heart tissue damage at 25 to 50 mg/kg, ip administered every 3 days for 4 weeks; assay type: organism-based; conditions: in vivo, 672 h, dose 25-50 mg/kg; in short: as §4
[15] = system: MDA-MB-231; test: Induction of apoptosis in human MDA-MB-231 cells assessed as increase in cleaved caspase-9 expression after 12 hrs by Western blotting analysis; assay type: functional, cell-based; conditions: dose 160-640 nM; in short: as §3
[16] = biological target: T1, Glutaminase kidney isoform, mitochondrial (Homo sapiens); test: Inhibition of GLS1 in human MDA-MB-231 cells assessed as reduction in glutamate production incubated for 12 hrs by Amplex red glutamic acid assay; assay type: cell-based; conditions: dose 40-640 nM
In short: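 MDA-MB-231 cells pre-cultured 24 h at 37°C, then given compound or 0.1% DMSO for a further 12 h. Cells washed in PBS and lysed in RIPA at 4°C. Glutamate in the lysate measured with an Amplex Red glutamic acid kit per the manufacturer's protocol.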

[17] = Toxicity in BALB/c nude mouse xenografted with human MDA-MB-231 cells assessed as lung tissue damage at 25 to 50 mg/kg, ip administered every 3 days for 4 weeks; assay type: organism-based; conditions: in vivo, 672 h, dose 25-50 mg/kg; in short: as §4

IC50 ([1]; MDA-MB-231, 24 h): 320 nM
inhibition [6]: 87.2%
IC50 [13]: 1080 nM
inhibition [16]: Dose-Dependent Effect
Structure (SMILES): CC(=O)O[C@H]1C=C([C@H](C)[C@H]2CC(C)=C(C)C(=O)O2)[C@@]2(C)CC[C@H]3[C@@H](C[C@H]4O[C@]45[C@@H](OC(=O)CCCC(=O)Nc4ccc(N6CCOCC6)c(F)c4)C=CC(=O)[C@]35C)[C@@]12O
Activity [1]: Dose-Dependent Effect
Activity [2]: 0.1%
Activity [3]: 2.9%
Activity [4]: 0.2%
inhibition [5]: Active
viability at 0.16 µM [7]: 96.3%
Activity [8]: Dose-Dependent Effect
Activity [9]: Non-Toxic
inhibition (INH) [10]: 95.2%
Activity [11]: 28.5%
Activity [12]: Non-Toxic
Activity [14]: Non-Toxic
Activity [15]: Dose-Dependent Effect
Activity [17]: Non-Toxic
